Results as given in ChEMBL document CHEMBL1150666, “Antioxidant and free-radical scavenging activity of constituents of the leaves of Tachigalia paniculata” (J Nat Prod, 2002).

Experiments:
[1] = molecular target: Xanthine dehydrogenase/oxidase (Homo sapiens, UniProt P47989); assay: Inhibition of xanthine oxidase-mediated formation of uric acid by spectrophotometry
In short: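 Xanthine 100 μM in 0.1 M phosphate buffer pH 7.8 with 0.04 units/mL XOD, incubated 10 min at room temperature. Compounds added at several concentrations before enzyme; IC50 from regression lines.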

[2] = ABTS radical scavenging activity assessed as Trolox equivalent antioxidant capacity at 1 mM by spectrophotometry; assay type: physicochemical; details: 1000 µM
In short: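 ABTS radical cation made from 7 mM ABTS with 2.45 mM potassium persulfate, kept dark at room temperature 12 h. Diluted in PBS pH 7.4 to A734 0.70 and equilibrated at 30 °C. Methanol sample solutions (0.3–2 mM) were added to diluted ABTS. Percent inhibition at 734 nm versus methanol blank, plotted against concentration relative to Trolox; three determinations.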

Chain of Xanthine dehydrogenase/oxidase (P47989 whole entry): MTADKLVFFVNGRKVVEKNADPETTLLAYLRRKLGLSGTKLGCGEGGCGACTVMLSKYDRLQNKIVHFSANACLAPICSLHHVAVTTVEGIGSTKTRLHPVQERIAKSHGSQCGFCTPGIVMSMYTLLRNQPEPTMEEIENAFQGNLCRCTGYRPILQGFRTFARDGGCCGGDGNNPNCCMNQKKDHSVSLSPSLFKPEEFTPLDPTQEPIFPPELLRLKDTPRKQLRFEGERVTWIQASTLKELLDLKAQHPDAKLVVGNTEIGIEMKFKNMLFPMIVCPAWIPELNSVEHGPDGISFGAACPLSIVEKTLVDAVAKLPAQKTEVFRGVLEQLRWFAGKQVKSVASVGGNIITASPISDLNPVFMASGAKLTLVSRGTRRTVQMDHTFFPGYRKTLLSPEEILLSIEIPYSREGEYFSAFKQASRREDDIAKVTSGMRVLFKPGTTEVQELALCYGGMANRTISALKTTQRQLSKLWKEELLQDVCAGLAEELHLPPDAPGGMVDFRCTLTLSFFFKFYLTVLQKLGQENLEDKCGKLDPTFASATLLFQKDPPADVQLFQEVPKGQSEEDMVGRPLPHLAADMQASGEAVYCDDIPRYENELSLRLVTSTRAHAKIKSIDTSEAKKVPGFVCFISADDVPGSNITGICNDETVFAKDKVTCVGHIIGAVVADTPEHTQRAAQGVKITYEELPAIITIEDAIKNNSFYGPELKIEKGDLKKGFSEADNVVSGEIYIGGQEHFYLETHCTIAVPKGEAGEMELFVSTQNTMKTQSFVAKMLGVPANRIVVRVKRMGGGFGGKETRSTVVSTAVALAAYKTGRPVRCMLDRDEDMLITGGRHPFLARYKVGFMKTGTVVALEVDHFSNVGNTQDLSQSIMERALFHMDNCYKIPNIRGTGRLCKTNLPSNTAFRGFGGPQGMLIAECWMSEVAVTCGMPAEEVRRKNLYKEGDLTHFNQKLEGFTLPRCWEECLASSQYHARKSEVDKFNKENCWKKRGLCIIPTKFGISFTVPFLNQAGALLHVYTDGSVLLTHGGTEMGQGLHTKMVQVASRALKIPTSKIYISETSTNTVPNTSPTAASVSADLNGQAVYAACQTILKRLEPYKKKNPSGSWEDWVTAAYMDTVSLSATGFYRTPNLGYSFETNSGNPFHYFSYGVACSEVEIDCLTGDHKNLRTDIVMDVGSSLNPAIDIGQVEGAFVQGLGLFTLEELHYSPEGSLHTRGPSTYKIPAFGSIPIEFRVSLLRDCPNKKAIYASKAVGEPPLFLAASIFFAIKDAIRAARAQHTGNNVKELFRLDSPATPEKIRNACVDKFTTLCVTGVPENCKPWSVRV

| SMILES | IC50 [1] [µM] | Activity [2] [mM] |
| --- | --- | --- |
| O=c1c(O[C@@H]2O[C@H](CO)[C@@H](O)[C@H](O)[C@H]2O)c(-c2ccc(O)c(O)c2)oc2cc(O)cc(O)c12 [ISOQUERCETIN] | > 50 | 0.757 |
| COc1ccc(C=O)cc1O [ISOVANILLIN] | > 50 | 0.144 |
| COC(=O)c1ccc(O)cc1 [METHYLPARABEN] | > 50 | 0.147 |
| O=c1c(O)c(-c2ccc(O)c(O)c2)oc2cc(O)cc(O)c12 [QUERCETIN] |  | 2.6 |
| C[C@@H]1O[C@@H](Oc2c(-c3ccc(O)c(O)c3)oc3cc(O)cc(O)c3c2=O)[C@H](O)[C@H](O)[C@H]1O [QUERCITRIN] | 14.7 | 0.854 |

Second part, the compound after the results:

| IC50 [1] [µM] | Activity [2] [mM] | SMILES |
| --- | --- | --- |
| 6.13 | 1.42 | C[C@@H]1O[C@@H](OC[C@H]2O[C@@H](Oc3cc(O)c4c(=O)c(O)c(-c5cc(O)c(O)c(O)c5)oc4c3)[C@H](O)[C@@H](O)[C@@H]2O)[C@H](O)[C@H](O)[C@H]1O |
| 6.52 | 1.62 | O=c1c(O)c(-c2cc(O)c(O)c(O)c2)oc2cc(O[C@@H]3O[C@H](CO[C@@H]4O[C@H](CO)[C@@H](O)[C@H](O)[C@H]4O)[C@@H](O)[C@H](O)[C@H]3O)cc(O)c12 |
| 26.3 | 1.1 | O=c1c(O[C@@H]2O[C@H](CO)C(O)[C@H](O)[C@H]2O)c(-c2ccc(O)c(O)c2)oc2cc(O)cc(O)c12 (single isomer, unassigned) [ISOQUERCETIN] |
| 31.5 | 0.713 | O=C/C=C/c1ccc(O)c(O)c1 [CAFFEOYL ALDEHYDE] |
| 15.5 | 1.154 | COC(=O)c1cc(O)c(O)c(O)c1 [GALLIC ACID METHYL ESTER] |
| 29.6 | 0.855 | COC(=O)c1ccc(O)c(O)c1 [METHYL PROTOCATECHUATE] |
